In ChEMBL document CHEMBL4270662, “Discovery of Orally Active Inhibitors of Brahma Homolog (BRM)/SMARCA2 ATPase Activity for the Treatment of Brahma Related Gene 1 (BRG1)/SMARCA4-Mutant Cancers” (J Med Chem, 2018):
Converted amounts (≈) assume the structure as drawn. The source made the active and inactive calls. The calls are words filed in the database; no cut-off is given here.

Assays:
[1] = target: T1, SWI/SNF-related matrix-associated actin-dependent regulator of chromatin subfamily A member 2 (Homo sapiens, UniProt P51531); assay: Inhibition of recombinant His10-tagged ZZ-HCV3C-BRM ATPase-SnAC (636 to 1331 residues) (unknown origin) expressed in insect sf9 cells preincubated for 5 mins followed by pCMV-dR8.91 plasmid and ATP addition measured after 60 mins by ADP-Glo assay
[2] = test system: RERF-LC-AI; assay: Anti-tumor activity in human RERF-LC-A1 cells xenografted in athymic nude mouse assessed as tumor growth at 30 mg/kg, po administered daily for 4 consecutive days followed by incubation for next 3 days in absence of compounds relative to control; assay type: functional
[3] = target: T2, SWI/SNF-related matrix-associated actin-dependent regulator of chromatin subfamily A member 4 (Homo sapiens, UniProt P51532); assay: Inhibition of recombinant His6-tagged BRG1 ATPase-SnAC (658 to 1361 residues) (unknown origin) expressed in insect sf9 cells preincubated for 5 mins followed by pCMV-dR8.91 plasmid and ATP addition measured after 60 mins by ADP-Glo assay
[4] = test system: Mus musculus; assay: In vivo inhibition of BRM/BRG1 mutant in human RERF-LC-A1 cells xenografted in athymic nude mouse assessed as reduction in KRT80 gene expression at 20 mg/kg, po after 7 hrs by real-time PCR method; assay type: functional
Method in brief: (§1)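 RERF-LC-AI tumor-bearing nude mice received oral compound daily, suspended in 0.5% methyl cellulose and 0.5% Tween 80 in water, at 7.5 or 20 mg/kg. Tumor KRT80 mRNA was measured at several post-dose time points, including 7 h and 16 h onward.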

[5] = test system: Mus musculus; assay: In vivo inhibition of […] in human RERF-LC-A1 cells xenografted in athymic nude mouse assessed as reduction in KRT80 mRNA expression at 20 mg/kg, po measured at 16 hrs post last dose of 3 weeks of daily dosing by RT-PCR analysis; assay type: functional, organism-based; method in brief: as §1
[6] = Inhibition of BRM/BRG1 mutant in human NCI-H1299 cells assessed as reduction in KRT80 gene expression after 24 hrs by luciferase reporter gene assay; assay type: cell-based; conditions: NCI-H1299, 24 h
Method in brief: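 NCI-H1299 cells carry NanoLuc knocked into the endogenous KRT80 locus and are grown in RPMI-1640 with 10% FBS. Plated at 500 cells/well and left overnight, then dosed over 10 points in 3-fold dilutions from 10 µM.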

[7] = Inhibition of BRM/BRG1 mutant-dependant cell proliferation in human SKMEL5 cells after 6 days by celltiter-glo luminescent cell viability assay; assay type: cell-based; conditions: SK-MEL-5, 144 h
[8] = test system: Mus musculus; assay: Toxicity in athymic nude mouse xenografted with human RERF-LC-A1 cells up to 20 mg/kg, po administered for 3 weeks; assay type: organism-based; conditions: in vivo, 504 h
Method in brief: (§2)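 Nude mice bearing RERF-LC-AI xenografts were dosed orally with a suspension in 0.5% methyl cellulose and 0.5% Tween 80 in water. Dosing was daily for 3 weeks at 7.5 or 20 mg/kg. Tumor growth and tolerability were followed during dosing.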

[9] = test system: RERF-LC-AI; assay: Anti-tumor activity in human RERF-LC-A1 cells xenografted in athymic nude mouse assessed as tumor growth inhibition at 20 mg/kg, po administered for 3 weeks measured twice per week during compound dosing relative to control; assay type: functional; conditions: 504 h, read-out: TGI; method in brief: as §2
[10] = test system: Mus musculus; assay: In vivo inhibition of BRM/BRG1 mutant in human RERF-LC-A1 cells xenografted in athymic nude mouse assessed as reduction in KRT80 gene expression at 20 mg/kg, po after 16 to 24 hrs by real-time PCR method; assay type: functional, organism-based; method in brief: as §1
[11] = test system: RERF-LC-AI; assay: Anti-tumor activity in human RERF-LC-A1 cells xenografted in athymic nude mouse assessed as tumor growth inhibition at 7.5 mg/kg, po administered for 3 weeks measured twice per week during compound dosing relative to control; assay type: functional; conditions: 504 h, read-out: TGI; method in brief: as §2
[12] = test system: Mus musculus; assay: In vivo inhibition of BRM/BRG1 mutant in human RERF-LC-A1 cells xenografted in po dosed athymic nude mouse assessed as reduction in KRT80 gene expression after 7 to 24 hrs by real-time PCR method; assay type: functional, organism-based; method in brief: as §1
[13] = test system: Mus musculus; assay: Time required for unbound plasma concentration to reach above in vitro unbound EC50 for reduction in BRM/BRG1 mutant-induced KRT80 gene expression in human RERF-LC-A1 cells in athymic nude mouse at 20 mg/kg, po administered daily for 3 weeks; assay type: ADME, organism-based; conditions: in vivo, 504 h
Method in brief: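 Nude mice bearing RERF-LC-AI tumors were dosed orally once daily for 3 weeks at 20 mg/kg. The dose was a suspension in 0.5% methyl cellulose and 0.5% Tween 80 in water. Unbound plasma concentrations over time were compared with the cellular KRT80 EC50.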

[14] = Inhibition of BRM/BRG1 mutant in human RERF-LC-A1 cells assessed as reduction in KRT80 gene expression after 24 hrs by luciferase reporter gene assay; assay type: cell-based
[15] = test system: SBC-5; assay: Antiproliferative activity against human SBC5 cells assessed as cell growth inhibition after 6 days by celltiter-glo luminescent cell viability assay; assay type: functional, cell-based; conditions: SBC-5, 144 h
[16] = Thermodynamic solubility of the compound at 1 mg/ml pH 6.8 after 16 to 24 hrs by shake-flask method; assay type: physicochemical; conditions: buffer, read-out: Therm_solubility
[17] = target: SWI/SNF-related matrix-associated actin-dependent regulator of chromatin subfamily A member 2 (Homo sapiens, UniProt P51531, E852Q); assay: Binding affinity to N-terminal MBP-fused human BRM RecA domain E852Q mutant expressed in Escherichia coli BL21 Star (DE3) by ITC method
[18] = target: T1, SWI/SNF-related matrix-associated actin-dependent regulator of chromatin subfamily A member 2; assay: Binding affinity to N-terminal MBP-fused human BRM RecA domain (705 to 960 residues) expressed in Escherichia coli BL21 Star (DE3) by ITC method
[19] = target: T2, SWI/SNF-related matrix-associated actin-dependent regulator of chromatin subfamily A member 4; assay: Binding affinity to BRG1 ATPase-SnAC domain (unknown origin) expressed in insect sf9 cells assessed as change in melting temperature at 500 uM by DSF-assay (reference value: 0 degreeC)
[20] = target: T2, SWI/SNF-related matrix-associated actin-dependent regulator of chromatin subfamily A member 4; assay: Binding affinity to His6-tagged BRG1 ATPase-SnAC (658 to 1361 residues) (unknown origin) expressed in insect sf9 cells by ITC method
[21] = target: T1, SWI/SNF-related matrix-associated actin-dependent regulator of chromatin subfamily A member 2; assay: Inhibition of recombinant His10-tagged ZZ-HCV3C-BRM ATPase-SnAC (636 to 1331 residues) (unknown origin) expressed in insect sf9 cells preincubated for 5 mins followed by pCMV-dR8.91 and 10 times ATP addition measured after 60 mins by ADP-Glo assay
Method in brief: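 BRM residues 636-1331 (tag removed by HCV3C cleavage), 5 nM final, preincubated with compound for 5 min at room temperature. Reaction started with ATP at 10x Km plus 2 nM pCMV-dR8.91 plasmid, run 60 min. ADP-Glo luminescence read; IC50 by nonlinear regression of duplicate averages.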

[22] = target: T2, SWI/SNF-related matrix-associated actin-dependent regulator of chromatin subfamily A member 4; assay: Binding affinity to BRG1 ATPase-SnAC domain (unknown origin) expressed in insect sf9 cells assessed as change in melting temperature at 100 uM in presence of ADP by DSF-assay (reference value: 0 degreeC)
[23] = Thermodynamic solubility of the compound at 1 mg/ml pH 1 after 16 to 24 hrs by shake-flask method; assay type: physicochemical; conditions: buffer, read-out: Therm_solubility
[24] = target: T1, SWI/SNF-related matrix-associated actin-dependent regulator of chromatin subfamily A member 2; assay: Binding affinity to N-terminal avi-tagged BRM ATPase-SnAC domain (unknown origin) in absence of ADP by SPR assay
Method in brief: (§3)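 SPR at 10 °C: about 2000 RU of N-terminal Avi-tagged BRM ATPase-SnAC captured on a streptavidin chip, with a blank reference cell. Compound dose series injected 60 s at 100 µL/min with 120 s dissociation; data solvent-corrected, double-referenced and fit 1:1 for KD.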

[25] = target: T2, SWI/SNF-related matrix-associated actin-dependent regulator of chromatin subfamily A member 4; assay: Binding affinity to BRG1 ATPase-SnAC domain (unknown origin) expressed in insect sf9 cells assessed as change in melting temperature at 100 uM by DSF-assay (reference value: 0 degreeC)
[26] = target: T1, SWI/SNF-related matrix-associated actin-dependent regulator of chromatin subfamily A member 2; assay: Binding affinity to N-terminal avi-tagged BRM ATPase-SnAC domain (unknown origin) in presence of ADP by SPR assay; method in brief: as §3
[27] = target: T1, SWI/SNF-related matrix-associated actin-dependent regulator of chromatin subfamily A member 2; assay: Inhibition of full length BRM ATPase (1 to 1572 residues) (unknown origin) expressed in insect sf9 cells preincubated for 5 mins followed by pCMV-dR8.91 plasmid and ATP addition measured after 60 mins by ADP-Glo assay
Method in brief: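 Full-length BRM (1-1572), purified from Sf9 cells by Ni or anti-FLAG affinity, then anion exchange and size exclusion. Reaction run 60 min at room temperature; ADP-Glo luminescence read-out; IC50 from duplicate means.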

T2 sequence (P51532 whole entry, the tested form may be a part): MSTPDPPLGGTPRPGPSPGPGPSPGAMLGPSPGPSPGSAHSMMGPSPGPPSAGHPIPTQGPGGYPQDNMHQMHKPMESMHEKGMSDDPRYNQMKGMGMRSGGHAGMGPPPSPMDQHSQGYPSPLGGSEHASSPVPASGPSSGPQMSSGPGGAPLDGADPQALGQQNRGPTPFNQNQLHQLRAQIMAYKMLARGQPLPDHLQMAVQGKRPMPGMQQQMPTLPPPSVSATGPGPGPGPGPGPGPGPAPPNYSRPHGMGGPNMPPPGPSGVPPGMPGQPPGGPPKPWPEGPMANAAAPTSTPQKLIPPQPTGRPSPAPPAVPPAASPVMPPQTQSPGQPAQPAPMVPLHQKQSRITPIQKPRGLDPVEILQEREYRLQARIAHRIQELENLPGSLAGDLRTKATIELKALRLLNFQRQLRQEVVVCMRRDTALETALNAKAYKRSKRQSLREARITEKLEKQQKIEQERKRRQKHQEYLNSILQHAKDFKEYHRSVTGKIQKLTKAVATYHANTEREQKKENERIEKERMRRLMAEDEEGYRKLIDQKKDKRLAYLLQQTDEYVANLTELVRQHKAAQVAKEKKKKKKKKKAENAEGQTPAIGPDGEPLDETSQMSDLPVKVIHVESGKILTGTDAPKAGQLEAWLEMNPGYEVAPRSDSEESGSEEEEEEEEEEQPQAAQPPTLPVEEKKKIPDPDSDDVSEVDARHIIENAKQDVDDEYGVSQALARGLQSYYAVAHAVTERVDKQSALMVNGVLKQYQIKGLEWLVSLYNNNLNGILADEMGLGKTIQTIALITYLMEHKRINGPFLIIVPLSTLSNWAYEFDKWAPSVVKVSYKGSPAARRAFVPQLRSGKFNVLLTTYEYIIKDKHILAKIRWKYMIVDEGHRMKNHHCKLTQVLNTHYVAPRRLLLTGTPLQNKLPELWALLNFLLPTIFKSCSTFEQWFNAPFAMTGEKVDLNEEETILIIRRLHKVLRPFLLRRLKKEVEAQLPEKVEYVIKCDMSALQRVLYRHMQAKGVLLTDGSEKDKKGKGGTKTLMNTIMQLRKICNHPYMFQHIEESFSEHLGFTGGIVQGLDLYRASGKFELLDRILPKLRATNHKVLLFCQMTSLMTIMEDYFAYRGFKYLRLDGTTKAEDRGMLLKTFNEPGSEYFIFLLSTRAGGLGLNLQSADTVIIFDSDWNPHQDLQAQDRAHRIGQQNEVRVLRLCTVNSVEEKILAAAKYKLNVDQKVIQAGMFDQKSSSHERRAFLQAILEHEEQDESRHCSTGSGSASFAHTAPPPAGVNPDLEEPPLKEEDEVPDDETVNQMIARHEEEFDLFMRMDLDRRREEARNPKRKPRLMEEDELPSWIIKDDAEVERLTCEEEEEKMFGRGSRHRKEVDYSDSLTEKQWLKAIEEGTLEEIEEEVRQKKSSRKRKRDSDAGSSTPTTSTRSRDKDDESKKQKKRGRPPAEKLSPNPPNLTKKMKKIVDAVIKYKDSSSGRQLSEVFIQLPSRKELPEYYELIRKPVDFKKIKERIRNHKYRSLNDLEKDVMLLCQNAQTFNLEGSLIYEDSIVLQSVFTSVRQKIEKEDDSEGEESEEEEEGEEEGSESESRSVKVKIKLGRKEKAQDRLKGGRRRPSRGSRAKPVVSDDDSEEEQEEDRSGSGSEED
T1 sequence (P51531 whole entry, the tested form may be a part): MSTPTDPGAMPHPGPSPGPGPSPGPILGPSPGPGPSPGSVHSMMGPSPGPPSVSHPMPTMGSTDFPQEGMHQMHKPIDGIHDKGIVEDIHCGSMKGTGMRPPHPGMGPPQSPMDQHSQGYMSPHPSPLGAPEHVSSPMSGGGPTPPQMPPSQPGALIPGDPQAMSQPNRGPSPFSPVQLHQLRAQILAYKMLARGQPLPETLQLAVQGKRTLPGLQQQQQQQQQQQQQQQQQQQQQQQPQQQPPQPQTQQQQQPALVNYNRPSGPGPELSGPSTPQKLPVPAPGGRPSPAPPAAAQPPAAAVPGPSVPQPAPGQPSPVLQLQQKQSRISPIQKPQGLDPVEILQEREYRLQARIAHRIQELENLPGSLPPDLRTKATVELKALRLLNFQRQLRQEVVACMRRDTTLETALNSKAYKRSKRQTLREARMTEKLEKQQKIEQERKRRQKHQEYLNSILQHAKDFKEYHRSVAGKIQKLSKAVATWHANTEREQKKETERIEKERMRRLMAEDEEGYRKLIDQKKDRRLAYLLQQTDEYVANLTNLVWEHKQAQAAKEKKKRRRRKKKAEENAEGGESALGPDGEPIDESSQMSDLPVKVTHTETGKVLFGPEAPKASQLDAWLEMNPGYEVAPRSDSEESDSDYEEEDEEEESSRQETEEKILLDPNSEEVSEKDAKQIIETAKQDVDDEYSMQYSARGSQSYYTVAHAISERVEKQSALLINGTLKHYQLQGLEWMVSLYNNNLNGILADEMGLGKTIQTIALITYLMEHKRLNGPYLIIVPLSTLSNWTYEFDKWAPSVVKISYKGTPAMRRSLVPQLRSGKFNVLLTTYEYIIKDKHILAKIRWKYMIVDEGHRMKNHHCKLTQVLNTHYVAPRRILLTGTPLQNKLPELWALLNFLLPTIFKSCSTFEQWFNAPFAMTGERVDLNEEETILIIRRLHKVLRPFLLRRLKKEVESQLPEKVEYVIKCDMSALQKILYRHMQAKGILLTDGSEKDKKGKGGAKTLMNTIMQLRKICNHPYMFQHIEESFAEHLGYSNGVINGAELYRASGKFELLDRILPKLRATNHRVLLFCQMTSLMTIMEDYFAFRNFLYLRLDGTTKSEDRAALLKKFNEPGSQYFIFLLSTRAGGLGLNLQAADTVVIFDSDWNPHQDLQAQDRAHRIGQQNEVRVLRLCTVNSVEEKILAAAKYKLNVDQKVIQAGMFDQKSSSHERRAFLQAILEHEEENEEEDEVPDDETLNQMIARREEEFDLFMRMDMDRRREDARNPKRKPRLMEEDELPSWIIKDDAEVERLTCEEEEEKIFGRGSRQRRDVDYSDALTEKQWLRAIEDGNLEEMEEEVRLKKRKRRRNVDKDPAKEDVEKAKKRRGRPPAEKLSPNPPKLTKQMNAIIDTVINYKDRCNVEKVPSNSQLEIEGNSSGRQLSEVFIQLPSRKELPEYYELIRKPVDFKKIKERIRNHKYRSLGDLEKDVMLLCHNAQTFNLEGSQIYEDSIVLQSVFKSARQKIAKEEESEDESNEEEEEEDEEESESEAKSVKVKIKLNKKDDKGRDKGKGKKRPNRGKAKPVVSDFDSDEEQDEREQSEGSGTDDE
SWI/SNF-related matrix-associated actin-dependent regulator of chromatin subfamily A member 2 (Homo sapiens, UniProt P51531, E852Q), sequence (P51531 whole entry E852Q, the tested form may be a part): as the sequence (P51531 whole entry, the tested form may be a part) above, with E852Q counted along it

SMILES: O=C(Nc1ccnc(Cl)c1)Nc1ccnc(C(F)F)c1
- IC50 [1]: 110 nM

SMILES: O=C(Nc1cc(C(F)F)ns1)Nc1cc(F)ncc1CO
- T/C [2]: 30%
- IC50 [3]: < 5 nM
- inhibition in vivo at 20 mg/kg [4]: ≤ 90%
- inhibition [5]: Dose-dependent effect
- EC50 [6]: 10 nM
- EC50 [7]: 4 nM
- Activity [8]: Non-Toxic
- inhibition in vivo at 20 mg/kg [9]: 55%
- inhibition [10]: inactive
- inhibition in vivo at 7.5 mg/kg [11]: 21%
- inhibition [12]: Dose-dependent effect
- Time [13]: 12 h
- EC50 [14]: 10 nM
- EC50 [15]: > 10000 nM
- solubility thermodynamic [16]: 34 µM (≈ 10.8 µg/mL)
- IC50 [1]: < 5 nM

SMILES: O=C(Nc1cc(C(F)F)ns1)Nc1cc(Cl)ncc1CO
- IC50 [3]: < 5 nM
- EC50 [6]: 42 nM
- EC50 [7]: 13 nM
- EC50 [15]: > 10000 nM
- IC50 [1]: < 5 nM

SMILES: Cc1cc(NC(=O)Nc2ccnc(Cl)c2)ccn1
- IC50 [3]: 150 nM
- IC50 [1]: 200 nM

SMILES: O=C(Nc1ccnc(Cl)c1)Nc1cc(C(F)F)ns1
- EC50 [6]: 360 nM
- EC50 [7]: 31 nM
- Kd [17]: > 10000 nM
- EC50 [15]: 6300 nM
- Kd [18]: 13 nM

SMILES: Cc1csc(NC(=O)Nc2ccnc(Cl)c2)n1
- IC50 [3]: 570 nM
- IC50 [1]: 970 nM

SMILES: Nc1ncnc2c1ncn2[C@@H]1O[C@H](COP(=O)(O)OP(=O)(O)O)[C@@H](O)[C@H]1O
- ΔTm [19]: 3.1 °C

SMILES: O=C(Nc1ccnc(Cl)c1)Nc1ccccn1
- IC50 [3]: 1700 nM
- IC50 [1]: 3800 nM

SMILES: O=C(Nc1ccnc(Cl)c1)Nc1cc(C(F)(F)F)ns1
- EC50 [6]: 930 nM
- EC50 [7]: 130 nM
- EC50 [15]: > 10000 nM

SMILES: O=C(Nc1ccnc(Cl)c1)Nc1ccnc(C(F)(F)F)c1
- IC50 [3]: 30 nM
- IC50 [1]: 60 nM

SMILES: Nc1cnc(F)cc1NC(=O)Nc1cc(C(F)F)ns1
- IC50 [3]: < 5 nM
- EC50 [6]: 10 nM
- EC50 [7]: 5 nM
- EC50 [15]: > 10000 nM
- solubility thermodynamic [16]: 92 µM (≈ 27.9 µg/mL)
- IC50 [1]: < 5 nM

SMILES: Nc1cnc(Cl)cc1NC(=O)Nc1cc(C(F)F)ns1
- IC50 [3]: < 5 nM
- EC50 [6]: 26 nM
- EC50 [7]: 13 nM
- EC50 [15]: > 10000 nM
- solubility thermodynamic [16]: 40 µM (≈ 12.8 µg/mL)
- IC50 [1]: < 5 nM

SMILES: Cc1c[nH]c(NC(=O)Nc2ccnc(Cl)c2)n1
- IC50 [1]: > 50000 nM

SMILES: Cc1cc(NC(=O)Nc2ccnc(Cl)c2)sn1
- EC50 [6]: > 10000 nM
- EC50 [7]: 650 nM
- EC50 [15]: > 10000 nM

SMILES: O=C(Nc1ccncc1)Nc1ccnc(Cl)c1
- IC50 [3]: 770 nM
- Kd [20]: 280 nM
- inhibition [21]: Active
- ΔTm [22]: 5.8 °C
- solubility thermodynamic [23]: 3100 µM (≈ 771 µg/mL)
- Activity [24]: Dose-dependent effect
- Kd [24]: 87 nM
- ΔTm [25]: 3.8 °C
- Kd [26]: 450 nM
- IC50 [27]: 8100 nM
- solubility thermodynamic [16]: 330 µM (≈ 82.1 µg/mL)
- IC50 [1]: 1100 nM
